The values that follow come from ChEMBL document CHEMBL1128721, “Identification, characterization and pharmacological profile of three metabolites of (R)-(+)-1,2,3,6-tetrahydro-4-phenyl-1-[(3-phenylcyclohexen-1-yl)methyl]pyridine (CI-1007), a dopamine autoreceptor agonist and potential antipsychotic agent” (J Med Chem, 1995).

The pKi is the negative decadic logarithm of the Ki, by convention in mol/L. In general, ED50 refers to the dose that gives a 50% effect, or the effect in half of the subjects.

The target in one experiment is T1, D(4) dopamine receptor (Homo sapiens, UniProt P21917).
T1 sequence (P21917 whole entry): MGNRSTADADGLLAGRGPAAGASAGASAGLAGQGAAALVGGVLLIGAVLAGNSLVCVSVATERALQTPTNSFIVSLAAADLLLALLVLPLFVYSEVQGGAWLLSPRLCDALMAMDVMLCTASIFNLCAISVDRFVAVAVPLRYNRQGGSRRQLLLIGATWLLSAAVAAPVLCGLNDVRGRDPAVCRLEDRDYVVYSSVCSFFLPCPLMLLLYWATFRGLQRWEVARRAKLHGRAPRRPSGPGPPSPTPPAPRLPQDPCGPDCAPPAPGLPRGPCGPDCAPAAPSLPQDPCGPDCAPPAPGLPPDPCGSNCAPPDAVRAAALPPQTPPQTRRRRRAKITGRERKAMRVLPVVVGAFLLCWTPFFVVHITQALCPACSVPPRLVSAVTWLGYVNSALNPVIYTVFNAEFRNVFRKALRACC
The experiment is described as follows: Binding affinity towards human Dopamine receptor D4.2 evaluated using [3H]spiperone. An outline of the steps:
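CHO-K1 membranes bearing human D4.2 run in triplicate with 0.2 nM [3H]spiperone in Tris HCl pH 7.4 buffer with 1.5 mM CaCl2 and 5 mM KCl, 25 °C, 60 min. Specific binding is the fraction blocked by 1 μM haloperidol. Filtration, then scintillation counting. Ki ± SEM by nonlinear regression over four to six concentrations; IC50 given where inhibition at 10 μM is below 50%.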

Another experiment has as its target D(3) dopamine receptor (Homo sapiens, UniProt P35462). Nature of the experiment: Binding affinity towards human Dopamine receptor D3 evaluated using [3H]spiperone.
The test system of experiment [1] is Rattus norvegicus. The experiment is described as follows: Effect on […] in rats after intraperitoneal administration of compound (10 mg/kg) and GBL, was determined and expressed as percent reversal of the increase in DOPA. The format is functional.
In experiment [2] the test system is Rattus norvegicus. The experiment is described as follows: Effect on DOPA accumulation in rat striatum after intraperitoneal administration of compound (10 mg/kg) and GBL, was determined and expressed as percent reversal of the increase in DOPA. The format is functional. An outline of the steps:
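Male Long-Evans rats given compound 10 mg/kg ip 60 min before sacrifice. GBL 750 mg/kg ip (omitted in controls) and NSD 1015 100 mg/kg ip given 30 min before sacrifice. Striatal DOPA measured by HPLC with electrochemical detection. Result is percent reversal of the GBL-induced DOPA rise, ± SEM.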

In experiment [3] the target is T2, D(2) dopamine receptor (Homo sapiens, UniProt P14416). Nature of the experiment: Binding affinity towards human Dopamine receptor D2L evaluated using [3H]spiperone. The method in brief:
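Human D2L expressed in CHO-K1 membranes. Labelled with 0.6 nM [3H]spiperone in triplicate in Tris HCl pH 7.4 buffer with 1 mM EDTA and 6 mM MgCl2, 60 min at 25 °C. 1 μM haloperidol defines specific binding. Bound ligand filtered and counted. Ki ± SEM from four to six concentrations by nonlinear regression.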

A further experiment deals with Monkey. The experiment is described as follows: Inhibition of conditioned avoidance in squirrel monkeys was determined after peroral administration of compound. It counts as functional. Conditions: in Saimiri, po. An outline of the steps: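 Squirrel monkeys dosed orally, conditioned avoidance monitored for 6 h. Inhibition taken as percent of control avoidance responding over the 4 h peak-effect period. ED50 with 95% confidence range from three doses, eight monkeys per dose.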

The target in experiment [4] is T2, D(2) dopamine receptor. Nature of the experiment: Intrinsic activity relative to Quinpirole for human Dopamine receptor D2L was determined. An outline of the steps:
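CHO-10001 cells transfected with human DA D2L receptor; activation read as stimulation of [3H]thymidine uptake (mitogenesis). Intrinsic activity = maximal response of compound relative to maximal response of full DA agonist quinpirole, ± SEM.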

Experiment [5] concerns the target T2, D(2) dopamine receptor. Nature of the experiment: Binding affinity towards human Dopamine receptor D2L evaluated using [3H]N-0437. An outline of the steps: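 CHO-K1 membranes expressing human D2L incubated in triplicate with 1 nM [3H]N-0437 in 25 mM Tris HCl pH 7.4 with 1 mM EDTA and 6 mM MgCl2, 25 °C for 60 min. Nonspecific binding set with 1 μM haloperidol. Filtration, scintillation counting. Ki by nonlinear regression from four to six concentrations, ± SEM.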

A further experiment concerns Mus musculus. Nature of the experiment: Inhibition of locomotor activity in mice was determined after intraperitoneal administration of compound. The format is functional. The conditions noted are these: ip. An outline of the steps: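 Mice dosed ip, then tested immediately for 1 h in darkened cylindrical photobeam chambers. Inhibition expressed relative to vehicle-treated mice. ED50 with 95% confidence range from three to six doses, 6–18 animals per dose.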

Experiment [6] deals with Rattus norvegicus. Nature of the experiment: Effect on DOPA accumulation in rat striatum after intraperitoneal administration of compound (3 mg/kg) and GBL, was determined and expressed as percent reversal of the increase in DOPA. The format is functional.

pKi: −log10 of the molar value.

Sequence of D(3) dopamine receptor (P35462 whole entry): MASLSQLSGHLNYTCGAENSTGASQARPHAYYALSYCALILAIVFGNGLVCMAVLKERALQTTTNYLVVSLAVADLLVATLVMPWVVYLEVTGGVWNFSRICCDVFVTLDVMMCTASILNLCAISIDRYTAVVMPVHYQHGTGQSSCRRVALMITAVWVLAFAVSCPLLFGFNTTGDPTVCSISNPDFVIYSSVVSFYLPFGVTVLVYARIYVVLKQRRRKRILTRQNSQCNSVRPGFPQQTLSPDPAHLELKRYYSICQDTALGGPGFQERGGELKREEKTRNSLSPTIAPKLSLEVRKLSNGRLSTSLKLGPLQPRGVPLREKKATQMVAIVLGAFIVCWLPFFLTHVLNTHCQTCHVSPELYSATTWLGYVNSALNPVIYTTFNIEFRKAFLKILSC
T2 sequence (P14416 whole entry): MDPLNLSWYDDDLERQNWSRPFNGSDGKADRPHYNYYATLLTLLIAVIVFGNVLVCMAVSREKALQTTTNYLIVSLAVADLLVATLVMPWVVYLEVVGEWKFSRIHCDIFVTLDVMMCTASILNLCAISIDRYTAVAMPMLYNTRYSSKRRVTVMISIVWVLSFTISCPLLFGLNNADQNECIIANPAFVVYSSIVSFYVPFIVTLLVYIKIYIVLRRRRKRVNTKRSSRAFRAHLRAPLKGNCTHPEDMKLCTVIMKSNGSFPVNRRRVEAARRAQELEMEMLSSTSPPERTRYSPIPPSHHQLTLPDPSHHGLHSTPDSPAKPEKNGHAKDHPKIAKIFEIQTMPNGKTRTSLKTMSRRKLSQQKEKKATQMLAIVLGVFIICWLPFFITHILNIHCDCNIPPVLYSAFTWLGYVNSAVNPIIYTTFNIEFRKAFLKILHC

As for `Oc1ccc(C2=CCC[C@@H](CN3CC=C(c4ccccc4)CC3)C2)cc1`, the pKi at D(4) dopamine receptor was 7.21; on D(3) dopamine receptor, 9.28; at D(2) dopamine receptor [3], 8.46; on D(2) dopamine receptor [5], 9.70. The Activity in the experiment on Rattus norvegicus [1] was -100; with Rattus norvegicus [2], -27; at D(2) dopamine receptor [4] it was 0.62; with Rattus norvegicus [6], -44. The ED50 was 1.34 mg/kg with Monkey and 0.3 mg/kg with Mus musculus.
For the molecule `C1=C(c2ccccc2)CCN(C[C@@H]2CCC=C(c3ccccc3)C2)C1` [CI-1007], the Activity is -99 in the experiment on Rattus norvegicus [1], -66 with Rattus norvegicus [2] and 0.66 on D(2) dopamine receptor [4]. Besides, the ED50 was 0.63 mg/kg in the experiment on Monkey and 0.7 mg/kg in the experiment with Mus musculus. For the same molecule, the pKi at D(2) dopamine receptor [5] is 8.08.
In the case of `Oc1ccc(C2=CCN(C[C@@H]3CCC=C(c4ccccc4)C3)CC2)cc1`, the pKi on D(4) dopamine receptor is less than 5.00; at D(3) dopamine receptor it was 7.25; on D(2) dopamine receptor [3], 7.03; on D(2) dopamine receptor [5], 8.24. For the same molecule, the figures for the Activity with Rattus norvegicus [1], in the experiment with Rattus norvegicus [2] and at D(2) dopamine receptor [4] were 33, 0 and 0.37, respectively. Besides, the ED50 in the experiment with Monkey is more than 2.5 mg/kg; in the experiment with Mus musculus it was more than 30 mg/kg.
Consider `Oc1ccc(C2=CCN(C[C@@H]3CCC=C(c4ccc(O)cc4)C3)CC2)cc1`, for which the pKi on D(4) dopamine receptor is 7.17; on D(3) dopamine receptor, 8.47; on D(2) dopamine receptor [3] it was 7.99; at D(2) dopamine receptor [5], 8.66. For the same molecule, the Activity was -10 with Rattus norvegicus [1], -8 in the experiment on Rattus norvegicus [2] and 0.29 on D(2) dopamine receptor [4]. The ED50 with Monkey was more than 2.5 mg/kg; in the experiment with Mus musculus it was 6.1 mg/kg.
